Source: ChEMBL document CHEMBL1255494, “In vivo comparison of the pharmacodynamic targets for echinocandin drugs against Candida species” (Antimicrob Agents Chemother, 2010)
≈ marks a conversion by molar mass, not a printed value. *1 amine or outer side, *2 acyl side, *3 side chain or, on linkers, in order; H or OH if unused. Where a SMILES comes first, the peptide text is derived from it. Bridges are numbered along the chain shown (N, C = ends). [ ]: non-standard residue; d: D form. The star is where a group is joined. hTyr(3S-OH,4S-OH,3'-OSO3H) = N[C@H](C(=O)O)[C@H](O)[C@@H](O)c1ccc(O)c(OS(=O)(=O)O)c1; Orn(4R-OH,5R-OH) = O=C([C@H](C[C@@H](O)[C@@H](O)N[*:3])N[*:1])[*:2]; Pro(3S-OH,4S-Me) = C[C@H]1CN[C@H](C(=O)O)[C@H]1O; X1 = CCCCCOc1ccc(-c2cc(-c3ccc(C(=O)*)cc3)no2)cc1; Gln(3R-OH) = NC(=O)C[C@@H](O)[C@H](N)C(=O)O; Hyp = O=C(O)[C@@H]1C[C@@H](O)CN1

Assays:
[1] = AUC (0 to 24 hrs) in Candida albicans infected neutropenic ICR Swiss mouse at 5 mg/kg, ip; type: ADME, organism-based; set-up: time < 24 hr, dose 5 mg/kg, route intraperitoneal; conditions: plasma
Procedure, shortened: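 Neutropenic female ICR Swiss mice (cyclophosphamide sc at 150 mg/kg on day −4, 100 mg/kg on day −1 and day +2) infected iv via tail vein with Candida; single ip doses of 5, 20 or 80 mg/kg. Serum drawn from 3 mice per time point at eight time points and assayed by microbiologic assay (C. albicans K1) or […]. Noncompartmental analysis; AUC by trapezoidal rule.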

[2] = Ratio of AUC (0 to 24 hrs) in Candida albicans infected neutropenic ICR Swiss mouse to MIC for Candida albicans at static dose after 24 hrs; type: functional
Procedure, shortened: (§1)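 Neutropenic mice were infected iv and treated 2 h later. Four to six ip dose levels (0.078–160 mg/kg) were given every 24 h for 4 days, 3 mice per regimen. Kidney CFU were counted at 96 h. A sigmoid dose-effect model gave the static and 1-log-kill doses relative to burden at therapy start.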

[3] = Ratio of AUC (0 to 24 hrs) in Candida glabrata infected neutropenic ICR Swiss mouse to MIC for Candida glabrata at static dose after 24 hrs; type: functional; procedure, shortened: as §1
[4] = Ratio of fAUC (0 to 24 hrs) in Candida glabrata infected neutropenic ICR Swiss mouse to MIC for Candida glabrata at static dose after 24 hrs; type: functional
[5] = Ratio of fAUC (0 to 24 hrs) in Candida parapsilosis infected neutropenic ICR Swiss mouse to MIC for Candida parapsilosis at static dose after 24 hrs; type: functional
[6] = Ratio of AUC (0 to 24 hrs) in Candida albicans infected neutropenic ICR Swiss mouse to MIC for Candida albicans at 1 log kill dose after 24 hrs; type: functional; procedure, shortened: as §1
[7] = Ratio of AUC (0 to 24 hrs) in Candida parapsilosis infected neutropenic ICR Swiss mouse to MIC for Candida parapsilosis at 1 log kill dose after 24 hrs; type: functional; procedure, shortened: as §1
[8] = Ratio of fAUC (0 to 24 hrs) in Candida albicans infected neutropenic ICR Swiss mouse to MIC for Candida albicans at 1 log kill dose after 24 hrs; type: functional
[9] = Ratio of fAUC (0 to 24 hrs) in Candida glabrata infected neutropenic ICR Swiss mouse to MIC for Candida glabrata at 1 log kill dose after 24 hrs; type: functional
Candida albicans [10] = assay: Fungistatic activity against Candida albicans infected in neutropenic ICR Swiss mouse after 24 hrs; type: functional
Procedure, shortened: (§2)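 Female ICR Swiss mice, neutropenic via cyclophosphamide s.c. (150 mg/kg day −4, 100 mg/kg day −1 and day +2), infected by tail-vein injection of clinical isolates 2 h before therapy. Intraperitoneal dosing every 24 h for 4 days, 4–6 dose levels from 0.078 to 160 mg/kg, 3 mice per regimen. Kidney CFU counted at 96 h. Sigmoid dose-effect fit gives static dose and 1 log kill dose relative to burden at start of therapy.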

Nakaseomyces glabratus [11] = assay: Fungistatic activity against Candida glabrata infected in neutropenic ICR Swiss mouse after 24 hrs; type: functional; procedure, shortened: as §2
Candida parapsilosis [12] = assay: Fungistatic activity against Candida parapsilosis infected in neutropenic ICR Swiss mouse after 24 hrs; type: functional; procedure, shortened: as §2
Nakaseomyces glabratus [13] = assay: Antifungal activity against Candida glabrata infected in neutropenic ICR Swiss mouse assessed log reduction in bacterial count […]; type: functional; procedure, shortened: as §2
Candida parapsilosis [14] = assay: Antifungal activity against Candida parapsilosis infected in ICR Swiss mouse assessed log reduction in bacterial count […]; type: functional; procedure, shortened: as §2
Candida albicans [15] = assay: Antifungal activity against Candida albicans infected in ICR Swiss mouse; type: functional; procedure, shortened: as §2
Nakaseomyces glabratus [16] = assay: Antifungal activity against Candida glabrata infected in ICR Swiss mouse; type: functional; procedure, shortened: as §2
Candida parapsilosis [17] = assay: Antifungal activity against Candida parapsilosis infected in ICR Swiss mouse; type: functional; procedure, shortened: as §2
Candida albicans [18] = assay: Antifungal activity against Candida albicans 98-17 after 24 hrs; type: functional; conditions: 98-17, 24 h
Procedure, shortened: (§3)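 MICs by CLSI M27-A3 broth dilution in RPMI 1640, inoculum 0.5 × 10³ to 2.5 × 10³ cells/ml, 35°C. Read visually at 24 h as the lowest concentration giving ≥50% growth reduction versus control. Run on three occasions in duplicate and reported as the mean. C. krusei ATCC 6258 and C. parapsilosis ATCC 22019 served as QC strains.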

Candida albicans [19] = assay: Antifungal activity against Candida albicans 98-210 after 24 hrs; type: functional; conditions: 98-210, 24 h
Procedure, shortened: (§4)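 Broth microdilution per CLSI M27-A3 in RPMI 1640; inoculum 0.5 × 10³ to 2.5 × 10³ cells/ml, 35°C. […] Three separate occasions in duplicate, mean reported; C. krusei ATCC 6258 and C. parapsilosis ATCC 22019 as daily QC.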

Candida albicans [20] = assay: Antifungal activity against Candida albicans 580 after 24 hrs; type: functional; conditions: Candida albicans, 580, 24 h; procedure, shortened: as §4
Candida albicans [21] = assay: Antifungal activity against Candida albicans K1 after 24 hrs; type: functional; conditions: K1, 24 h; procedure, shortened: as §4
Candida albicans [22] = assay: Antifungal activity against Candida albicans 570 after 24 hrs; type: functional; conditions: Candida albicans, 570, 24 h; procedure, shortened: as §3
Nakaseomyces glabratus [23] = assay: Antifungal activity against Candida glabrata 513 after 24 hrs; type: functional; conditions: Nakaseomyces glabratus, 513, 24 h; procedure, shortened: as §4
Nakaseomyces glabratus [24] = assay: Antifungal activity against Candida glabrata 32930 after 24 hrs; type: functional; conditions: Nakaseomyces glabratus, 32930, 24 h; procedure, shortened: as §4
Nakaseomyces glabratus [25] = assay: Antifungal activity against Candida glabrata 33616 after 24 hrs; type: functional; conditions: Nakaseomyces glabratus, 33616, 24 h; procedure, shortened: as §3
Nakaseomyces glabratus [26] = assay: Antifungal activity against Candida glabrata 35315 after 24 hrs; type: functional; conditions: Nakaseomyces glabratus, 35315, 24 h; procedure, shortened: as §3
Nakaseomyces glabratus [27] = assay: Antifungal activity against Candida glabrata 5376 after 24 hrs; type: functional; conditions: Nakaseomyces glabratus, 5376, 24 h; procedure, shortened: as §4
Nakaseomyces glabratus [28] = assay: Antifungal activity against Candida glabrata 34341 after 24 hrs; type: functional; conditions: Nakaseomyces glabratus, 34341, 24 h; procedure, shortened: as §3
Nakaseomyces glabratus [29] = assay: Antifungal activity against Candida glabrata 37661 after 24 hrs; type: functional; conditions: Nakaseomyces glabratus, 37661, 24 h; procedure, shortened: as §3
Candida metapsilosis = assay: Antifungal activity against Candida metapsilosis 20463.02 after 24 hrs; type: functional; conditions: Lodderomyces metapsilosis, 20463.02, 24 h; procedure, shortened: as §3
Candida parapsilosis [30] = assay: Antifungal activity against Candida parapsilosis 20450.096 after 24 hrs; type: functional; conditions: Lodderomyces parapsilosis, 20450.096, 24 h; procedure, shortened: as §3
Candida parapsilosis [31] = assay: Antifungal activity against Candida parapsilosis 20385.079 after 24 hrs; type: functional; conditions: Lodderomyces parapsilosis, 20385.079, 24 h; procedure, shortened: as §3
Candida parapsilosis [32] = assay: Antifungal activity against Candida parapsilosis 20477.048 after 24 hrs; type: functional; conditions: Lodderomyces parapsilosis, 20477.048, 24 h; procedure, shortened: as §3
Candida parapsilosis [33] = assay: Antifungal activity against Candida parapsilosis 20562.03 after 24 hrs; type: functional; conditions: Lodderomyces parapsilosis, 20562.03, 24 h; procedure, shortened: as §3
Candida parapsilosis [34] = assay: Antifungal activity against Candida parapsilosis 20553.009 after 24 hrs; type: functional; conditions: Lodderomyces parapsilosis, 20553.009, 24 h; procedure, shortened: as §3
Candida parapsilosis [35] = assay: Antifungal activity against Candida parapsilosis 20489.085 after 24 hrs; type: functional; conditions: Lodderomyces parapsilosis, 20489.085, 24 h; procedure, shortened: as §4
Candida orthopsilosis = assay: Antifungal activity against Candida orthopsilosis 20577.055 after 24 hrs; type: functional; conditions: Lodderomyces orthopsilosis, 20577.055, 24 h; procedure, shortened: as §3
Candida parapsilosis [36] = assay: Antifungal activity against Candida parapsilosis 20435.057 after 24 hrs; type: functional; conditions: Lodderomyces parapsilosis, 20435.057, 24 h; procedure, shortened: as §3

`CCCCCOc1ccc(-c2cc(-c3ccc(C(=O)N[C@H]4C[C@@H](O)[C@@H](O)NC(=O)[C@@H]5[C@@H](O)[C@@H](C)CN5C(=O)[C@H]([C@H](O)CC(N)=O)NC(=O)[C@H]([C@H](O)[C@@H](O)c5ccc(O)c(OS(=O)(=O)O)c5)NC(=O)[C@@H]5C[C@@H](O)CN5C(=O)[C@H]([C@@H](C)O)NC4=O)cc3)no2)cc1` [MICAFUNGIN] (X1-[Orn(4R-OH,5R-OH)]T[Hyp][hTyr(3S-OH,4S-OH,3'-OSO3H)][Gln(3R-OH)][Pro(3S-OH,4S-Me)]; lactam 1-C) gave an AUC(0-t) at 24 h [1] of 138 µg·h/mL, a Ratio [2] of 5299 and a Ratio [3] of 1542. For the same compound, the Ratio [4] was 3.9, the Ratio [5] was 4.95 and the Ratio [6] was 10088. The Ratio [7] was 3090, the Ratio [8] was 25.2 and the Ratio [9] was 9.45. For the same compound, the Activity (Candida albicans [10]) was 2.79 mg/kg, the Activity (Nakaseomyces glabratus [11]) was 2.47 mg/kg and the Activity (Candida parapsilosis [12]) was 32.3 mg/kg. The Activity (Nakaseomyces glabratus [13]) was 5.88 mg/kg, the Activity (Candida parapsilosis [14]) was 55.8 mg/kg and the Emax (Candida albicans [15]) was 7.2 log10 CFU/kidneys. It also gave an ED50 (Candida albicans [15]; Candida albicans) of 18.9 mg/kg, an Emax (Nakaseomyces glabratus [16]) of 5.4 log10 CFU/kidneys and an ED50 (Nakaseomyces glabratus [16]; Nakaseomyces glabratus) of 3 mg/kg. The Emax (Candida parapsilosis [17]) was 4.8 log10 CFU/kidneys, the ED50 (Candida parapsilosis [17]; Lodderomyces parapsilosis) was 2.6 mg/kg and the MIC (Candida albicans [18]) was 0.03 µg/mL (≈ 0.0236 µM). It also gave an MIC (Candida albicans [19]) of 0.016 µg/mL (≈ 0.0126 µM), an MIC (Candida albicans [20]) of 0.008 µg/mL (≈ 0.0063 µM) and an MIC (Candida albicans [21]) of 0.016 µg/mL (≈ 0.0126 µM). It also gave an MIC (Candida albicans [22]) of 0.02 µg/mL (≈ 0.0157 µM), an MIC (Nakaseomyces glabratus [23]) of 0.016 µg/mL (≈ 0.0126 µM) and an MIC (Nakaseomyces glabratus [24]) of 0.008 µg/mL (≈ 0.0063 µM). For the same compound, the MIC (Nakaseomyces glabratus [25]) was 0.25 µg/mL (≈ 0.197 µM), the MIC (Nakaseomyces glabratus [26]) was 0.06 µg/mL (≈ 0.0472 µM) and the MIC (Nakaseomyces glabratus [27]) was 0.008 µg/mL (≈ 0.0063 µM). It also gave an MIC (Nakaseomyces glabratus [28]) of 0.06 µg/mL (≈ 0.0472 µM), an MIC (Nakaseomyces glabratus [29]) of 0.25 µg/mL (≈ 0.197 µM) and an MIC (Candida metapsilosis) of 0.12 µg/mL (≈ 0.0945 µM). For the same compound, the MIC (Candida parapsilosis [30]) was 0.25 µg/mL (≈ 0.197 µM), the MIC (Candida parapsilosis [31]) was 0.5 µg/mL (≈ 0.394 µM) and the MIC (Candida parapsilosis [32]) was 0.5 µg/mL (≈ 0.394 µM). It also gave an MIC (Candida parapsilosis [33]) of 0.5 µg/mL (≈ 0.394 µM), an MIC (Candida parapsilosis [34]) of 1 µg/mL (≈ 0.787 µM) and an MIC (Candida parapsilosis [35]) of 0.12 µg/mL (≈ 0.0945 µM). It also gave an MIC (Candida orthopsilosis) of 0.25 µg/mL (≈ 0.197 µM) and an MIC (Candida parapsilosis [36]) of 0.5 µg/mL (≈ 0.394 µM).
